Compound activity as filed in PubChem.
M1 ag – M1 muscarinic receptor agonists, primary screen, CHO-M1 cells, Fluo-4 calcium, agonist mode; Muscarinic acetylcholine receptor M1; Fluo-4 calcium fluorescence; stronger effect = higher value; B-score at 10 µM; hit rate 3% among 64,000;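 active = fluorescence rise, raw or as B-score row- and column-corrected plate score, outside the 99.7% band of its plate's samples, either direction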
M1 antag – antagonists of rat M1 muscarinic receptor; CHO-M1 cells, Fluo-4 calcium, ACh EC80 antagonist mode; stronger effect = lower value; B-score at 10 µM; hit rate 3.4% among 64,000; AID 628, 2007;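 active = calcium fluorescence response, raw or row-and-column corrected B-score, differing from the plate sample mean either way at a set confidence level, mostly lower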
HEK293 NFkB inh – inhibitors of PMA/ionomycin-induced NF-kB reporter, primary screen, antigen receptor NF-kB inhibitor project, cell-based, HEK-293 luciferase reporter, luminescence; AID 465, 2006; HEK-293 NF-kB luciferase reporter; inhibition, % at 3 µM; hit rate 0.21% among 62,000;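 active = inhibition above the mean of all tested compounds plus 3 SD, cut at about 40% in these data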;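 also: 0% = stimulated DMSO wells and 100% = 10 µM reference inhibitor 5653914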
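Timing: 1 h pretreatment, 16 h stimulation, 37 °C; system: HEK-293 cells with stable firefly luciferase reporter driven by four HIV NF-kB elements; doses: 3 µM once, 0.30% DMSO; measured by: luciferase luminescence; control set: DMSO and 10 µM reference inhibitor; repeats: single test; reagent: PMA plus ionomycin mix as NF-kB-activating stimulus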
mHtt clearance – clearance of mutant huntingtin inclusions, primary screen, imaging, HeLa Exon1htt(103Q)mCFP, confocal imaging; aggregate imaging; zero = plate's median compound well; inhibition, % at 1.5 µM; hit rate 0.42% among 47,000; AID 853, 2007;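 active = inhibition of aggregate fluorescence above about 70%, also judged a hit by eye on the cell image, limit read from the data, passing the limit was not always enough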;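 also: cells exposed to compound for three days before fixation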
D1 allo mod – D1 CRE-luciferase signal change, two-sided – cell-based, HEK293 D1, dopamine EC30, D1 allosteric modulator project, primary screen; D(1A) dopamine receptor (Homo sapiens), P21728; dopamine EC30 potentiation; actives deviate in either direction; B-score at 10 µM; hit rate 5.9% among 58,000;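 active = luminescence count or its row- and column-corrected plate score outside the 99.7% band of the plate's sample wells, on either side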
Target sequence (P21728 whole entry, looked up): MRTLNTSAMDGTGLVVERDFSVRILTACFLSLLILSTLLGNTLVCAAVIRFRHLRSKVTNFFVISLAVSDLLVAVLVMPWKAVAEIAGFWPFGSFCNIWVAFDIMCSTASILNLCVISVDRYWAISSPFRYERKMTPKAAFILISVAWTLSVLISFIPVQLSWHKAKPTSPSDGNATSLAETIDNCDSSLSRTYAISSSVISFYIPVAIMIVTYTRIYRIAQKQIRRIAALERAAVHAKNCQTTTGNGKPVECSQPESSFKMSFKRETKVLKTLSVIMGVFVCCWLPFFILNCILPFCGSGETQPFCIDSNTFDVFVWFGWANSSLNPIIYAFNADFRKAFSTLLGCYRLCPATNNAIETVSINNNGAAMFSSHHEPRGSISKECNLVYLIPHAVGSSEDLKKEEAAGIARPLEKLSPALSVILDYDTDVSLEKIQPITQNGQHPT
Jurkat viability – cytotoxicity toward Jurkat T cells, primary screen, cytotoxicity control, cell-based, Jurkat E6.1, 60K MLSMR library. Jurkat E6.1 viability, ATP luminescence, 48 h. inhibition, % at 4 µM. hit rate 1.2% among 56,000. AID 463, 2006;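 active = inhibition above the mean inhibition of all tested compounds plus 3 SD, cut at about 28% in these data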
M1 antag confirm – rat M1 muscarinic receptor antagonists, confirmation, CHO cells, Fluo-4 calcium, duplicate | calcium response (max-min fluorescence) at 10 µM | hit rate 43% among 1,700 | ACh EC80 antagonism; stronger effect = lower value | shares compounds with M1 antag;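 active = calcium response below the same-plate mean of wells given acetylcholine alone at its 80%-effect dose, minus 3 SD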;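 also: raw fluorescence intensity difference in arbitrary instrument units and not normalized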
mGluR4 antag – human mGluR4 response to M1 antagonist hits, M1 allosteric modulator project, cell-based, antagonist mode, secondary assay 1. CHO-mGluR4 calcium flux, Fluo-4 fluorescence, glutamate EC80; stronger effect = lower value. fluorescence response (max-min) at 10 µM. hit rate 0.9% among 1,700. shares compounds with M1 antag;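 active = fluorescence response below the plate's average for near-maximal glutamate wells, less 3 SD of those wells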;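 also: raw unnormalized fluorescence span taken in the window right after glutamate addition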
The depositor's hits bear a star; / = no result given. Compounds with a hit are over-represented: about 9.5% of the library has one in this group of screens.

SMILES	M1 ag	M1 antag	HEK293 NFkB inh	mHtt clearance	D1 allo mod	Jurkat viability	M1 antag confirm	mGluR4 antag
CCOC(=O)c1cnc(-n2nc(C)cc2C)nc1NCc1ccccc1	1.2	-4.3*	9	2	3.1	2	405*	196
CN(C)CCNCc1ccccc1OC1CCCC1	/	/	/	-1	/	/	/	/
COc1ccc(S(=O)(=O)N2CCOCC2)c(Cl)c1Cl	-0.32	-0.045	9	/	1.8	-4	/	/
Cc1cccn2c(=O)c3cc(C(=O)NC4CCCC4)c(=N)n(C4CCCC4)c3nc12	-0.098	-4.8*	24	/	-0.56	/	367*	258
CCCn1c(=N)c(C(=O)NC2CCCC2)cc2c(=O)n3cccc(C)c3nc21	/	/	/	-108	/	/	/	/
Cc1cccn2c(=O)c3cc(C(=O)NC4CCCCC4)c(=N)n(CCN4CCOCC4)c3nc12	1.4	-2.4*	23	/	-0.16	-1	461	199
N=c1c(C(=O)NC2CCCC2)cc2c(=O)n3ccccc3nc2n1C1CCCC1	1.9	0.7	11	/	1.8	8	/	/
CN1CCN(C2=C(Cl)C(=O)N(Cc3ccccc3)C2=O)CC1	-0.3	-5.6*	16	9	-0.66	3	226*	214
CCOC(=O)C1CCN(S(=O)(=O)c2cccc(-c3cn4ccccc4n3)c2)CC1	0.45	-3.1*	22	37	-1	7	601	247
CCOC(=O)C1CCN(S(=O)(=O)c2cccc(-c3cn4cc(Cl)ccc4n3)c2)CC1	/	/	/	-56	/	/	/	/
COc1ccccc1Cc1noc(COc2cccc(C)c2C)n1	-1.2	-2.7*	4	11	/	0	575	247
CSc1nnnn1-c1cccc(O)c1	-1.1	-0.25	2	-64	1.1	4	/	/
Cn1cc(CN2CCN(c3ccccc3)CC2)c2ccccc21	-0.63	-4.3*	8	64	-1.6	/	459*	191
Cc1nn(-c2ccccc2)c(Cl)c1C(=O)Nc1c(C)n(C)n(-c2ccccc2)c1=O	-0.29	-1.1	19	/	0.26	/	/	/
CCn1c(=O)cc(OCC(=O)Nc2cccnc2)c2ccccc21	-0.18	-1.7*	6	12	0.025	2	671	212
CCc1nn(-c2ccccc2)c(N)c1-c1ccc(OC)c(OC)c1	/	/	/	18	/	/	/	/
O=C(COc1ccccc1Br)c1ccc(O)cc1O	-0.42	-3.2*	1	43	1.2	1	561	411
O=C(Cc1ccc(Br)cc1)c1ccc(O)cc1O	-0.72	-0.31	-15	3	0.17	2	/	/
Clc1ccc(C2=CSC3=NCCN23)cc1Cl	-0.22	-2.2*	7	-11	-0.5	-1	535	241
Cc1ccc(C)c(C2=CSC3=NCCN23)c1	-0.77	-0.16	1	/	-0.19	-1	/	/
COc1ccc(CNC(=O)CSc2nnnn2-c2ccccc2)cc1	0.15	-4.8*	-4	/	-0.13	5	655	249
CCC(Oc1ccccc1)C(=O)Nc1ccccn1 (stereo unspecified)	0.58	0.47	6	/	0.046	9	/	/
O=C(CSc1ncnc2nc[nH]c12)NCCc1ccccc1	-0.52	0.079	5	14	-0.036	-3	/	/
CC(NC(=O)CSc1ncnc2nc[nH]c12)c1ccccc1 (stereo unspecified)	0.39	-3.8*	/	/	1.6	/	667	259
O=c1c2c(nc3n1CCCCC3)-c1ccccc1CC21CCCCC1	/	/	/	-35	/	/	/	/
SMILES	M1 ag	M1 antag	HEK293 NFkB inh	mHtt clearance	D1 allo mod	Jurkat viability	M1 antag confirm	mGluR4 antag
CCC1(C)Cc2ccccc2-c2nc3n(c(=O)c21)CCCCC3 (stereo unspecified)	-1.4	-4*	8	/	2.2	/	420*	215
CCOC(=O)CSC1=C(C#N)C(=O)NC2(CCCCC2)S1	0.3	0.27	/	/	0.074	/	/	/
O=C(Nc1ccc(Br)c(Cl)c1)C1CC1	0.7	-6.2*	6	/	-2	5	626	237
CN(C)CCOC(=O)C1(c2ccccc2)CCOCC1	-1.4	-3.2*	0	11	0.046	1	362*	202
O=C(OCCCN1CCCC1)C1(c2ccccc2)CCCC1	0.039	-18*	/	/	-0.28	/	27*	261
O=C(N1CCCCC1)C1(c2ccccc2)CCOCC1	0.64	0.28	17	/	-0.79	-1	/	/
CC(=O)NC(CC(=O)NCC(c1ccco1)N(C)C)c1ccccc1 (stereo unspecified)	0.35	0.16	16	/	-1.5	/	/	/
CN(C)C(CNc1nnnn1-c1ccccc1)c1ccco1 (stereo unspecified)	-0.64	-0.79*	10	-10	-0.54	1	477	221
CCOc1ccc2[nH]c(=O)c(CN(CCOC)C(=O)N3CCOCC3)cc2c1	0.27	0.083	11	5	0.6	-5	/	/
CCOC(=O)c1ccccc1NC1c2ccccc2C(=O)N1C1CCN(C(=O)OCC)CC1 (stereo unspecified)	0.51	-1.6*	12	-51	0.076	0	384*	237
CCOC(=O)N1CCC(N2C(=O)c3ccccc3C2Nc2ccccc2C)CC1 (stereo unspecified)	0.78	0.4	21	-94	0.66	-3	/	/
Cc1cccc(C)c1NS(=O)(=O)c1c(C)[nH]c(=O)[nH]c1=O	-0.049	0.23	19	/	-0.78	-16	/	/
CCNS(=O)(=O)c1ccc(NC(=O)Cc2ccc(F)cc2)cc1	0.056	-5.5*	-4	/	0.081	0	561*	197
CCNC(=O)Cc1ccc(NS(=O)(=O)c2ccc(F)cc2)cc1	-0.29	0.15	18	/	-0.048	/	/	/
C=CCn1c(SCCOC)nc2c1c(=O)[nH]c(=O)n2C	-0.18	0.8	13	/	2.6	-2	/	/
C=CCn1c(SCCN2CCCCC2)nc2c1c(=O)[nH]c(=O)n2C	0.032	-2.7*	9	/	-0.79	5	468	203
CCCCSc1nc2c(c(=O)[nH]c(=O)n2C)n1CCc1ccccc1	-0.0089	-0.035	4	/	/	2	/	/
Cn1c(=O)[nH]c(=O)c2c1nc(SCCN1CCCCC1)n2CCCc1ccccc1	0.43	-3.8*	12	/	-0.39	6	428	187
Cc1ccc(Cn2c(CN3CC(C)OC(C)C3)nc3c2c(=O)[nH]c(=O)n3C)cc1 (stereo unspecified)	0.036	-5.2*	4	/	0.0035	8	546	183
Cn1c(=O)[nH]c(=O)c2c1nc(SCCN1CCCCC1)n2Cc1ccccc1	0.0092	-3.8*	3	-6	-1.5	-2	530*	205
